# Bioassay records (PubChem BioAssay)
# An excerpt weighted towards active compounds, which were near 7.4% of everything screened.
# JNK3 blocker: JNK3 kinase activity inhibitors, primary screen, biochemical, human, purified enzyme. Mitogen-activated protein kinase 10 (Homo sapiens), P53779. 60,000 compounds, 0.61% hits. AID 746, 2007. inhibition, % at 8 µM. HTS; in the data active means inhibition above about 17%;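 further: 0% = DMSO and 100% = reference inhibitor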
# Target sequence (P53779 whole entry, looked up): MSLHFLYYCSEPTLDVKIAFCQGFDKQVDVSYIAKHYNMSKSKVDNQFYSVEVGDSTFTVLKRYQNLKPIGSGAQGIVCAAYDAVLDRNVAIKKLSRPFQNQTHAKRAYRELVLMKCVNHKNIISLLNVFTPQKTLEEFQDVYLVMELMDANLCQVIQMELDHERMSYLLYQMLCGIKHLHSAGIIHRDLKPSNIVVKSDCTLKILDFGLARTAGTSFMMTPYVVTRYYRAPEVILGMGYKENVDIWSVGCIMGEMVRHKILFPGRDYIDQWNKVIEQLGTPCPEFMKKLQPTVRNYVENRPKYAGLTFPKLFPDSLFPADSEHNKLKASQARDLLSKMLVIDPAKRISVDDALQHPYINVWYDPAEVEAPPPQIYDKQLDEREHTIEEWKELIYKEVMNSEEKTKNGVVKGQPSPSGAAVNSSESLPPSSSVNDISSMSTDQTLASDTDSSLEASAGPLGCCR
# S1P3 ag: human S1P3 receptor agonists, primary screen, cell-based, primary and confirmation, NFAT-BLA reporter. S1P3 NFAT-BLA reporter cells, agonism, FRET ratio; relative to 1 µM S1P, basal subtracted. activation, % at 4.5 µM. 60,000 compounds, 0.1% hits;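 active means activation above the screen-wide mean plus 3 SD, cut at about 4.5% in these data, passing the limit was not always enough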
#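 Measure – % activation relative to 1 µM S1P (100%), per plate · System – stable CHO line with human S1P3, Gα16, NFAT-BLA reporter · Timing – cells plated overnight, compound 4 h 37 °C, substrate 2 h RT · Technique – fluorescent BLA substrate, ex 405 nm, em 460/535 nm ratio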
# S1P1 ag-PAM: S1P1 agonists and agonism potentiators, primary screen, cell-based, primary and confirmation screens, CRE-bla reporter | 56,000 compounds, 0.57% hits | activation, % at 9.5 µM | Sphingosine 1-phosphate receptor 1 (Homo sapiens), P21453 | S1P1 CRE-bla cells, forskolin, beta-lactamase FRET, potentiator mode; S1P1 agonist co-added at EC20, 2 nM; 100% = saturating reference agonist, 0% = basal;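 active means activation above a cutoff set at the mean activation of all tested compounds plus 3 SD, cut at about 54% in these data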;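 further: forskolin at 4 µM as EC80 and the EC20 agonist is SEW2871; 100% = SEW2871 at its EC100 plus forskolin at EC80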
# M1 antagonist: antagonists of rat M1 muscarinic receptor | Muscarinic acetylcholine receptor M1 (Rattus norvegicus), P08482 | CHO-M1 cells, Fluo-4 calcium, ACh EC80 antagonist mode; stronger effect = lower value | B-score at 10 µM | 64,000 compounds, 3.4% hits;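 active means calcium fluorescence response, raw or row-and-column corrected B-score, differing from the plate sample mean either way at a set confidence level, mostly lower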
# M1 ag: M1 muscarinic receptor agonists, primary screen, CHO-M1 cells, Fluo-4 calcium, agonist mode. Muscarinic acetylcholine receptor M1. Fluo-4 calcium fluorescence; stronger effect = higher value. B-score at 10 µM. AID 626, 2007. 64,000 compounds, 3% hits;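 active means fluorescence rise, raw or as B-score row- and column-corrected plate score, outside the 99.7% band of its plate's samples, either direction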
# Jurkat tox 60K: cytotoxicity toward Jurkat T cells, primary screen, cytotoxicity control, cell-based, Jurkat E6.1, 60K MLSMR library. inhibition, % at 4 µM. Jurkat E6.1 viability, ATP luminescence, 48 h. 56,000 compounds, 1.2% hits. AID 463, 2006;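 active means inhibition above the mean inhibition of all tested compounds plus 3 SD, cut at about 28% in these data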
# M1 antag confirm: rat M1 muscarinic receptor antagonists, confirmation, CHO cells, Fluo-4 calcium, duplicate | AID 677, 2007 | 1,700 compounds, 43% hits | shares compounds with M1 antagonist | calcium response (max-min fluorescence) at 10 µM | ACh EC80 antagonism; stronger effect = lower value;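 active means calcium response below the same-plate mean of wells given acetylcholine alone at its 80%-effect dose, minus 3 SD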;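 further: raw fluorescence intensity difference in arbitrary instrument units and not normalized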
# mGluR4 antag: human mGluR4 response to M1 antagonist hits, M1 allosteric modulator project, cell-based, antagonist mode, secondary assay 1. shares compounds with M1 antagonist. CHO-mGluR4 calcium flux, Fluo-4 fluorescence, glutamate EC80; stronger effect = lower value. fluorescence response (max-min) at 10 µM. 1,700 compounds, 0.9% hits. AID 678, 2007;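 active means fluorescence response below the plate's average for near-maximal glutamate wells, less 3 SD of those wells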;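 further: raw unnormalized fluorescence span taken in the window right after glutamate addition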
# The depositor's hits bear a star; x = no result shown.
SMILES,JNK3 blocker,S1P3 ag,S1P1 ag-PAM,M1 antagonist,M1 ag,Jurkat tox 60K,M1 antag confirm,mGluR4 antag
COc1ccccc1Nc1nc(N)nc(CN2CCc3ccccc3C2)n1,3,0,13,-1.7,-0.2,-4,x,x
O=C(Nc1ccccc1Cl)c1cc(S(=O)(=O)N2CCCC(C(=O)O)C2)ccc1F (stereo not drawn),x,x,x,-3.5*,-0.087,x,529*,248
O=C(CSc1nnc(-c2ccncc2)n1-c1ccc(Cl)cc1)N1CCOCC1,8,0,0,-0.46,-1.1,-7,x,x
O=C1OC(N2CCN(C(=O)c3ccco3)CC2)c2ccccc21 (stereo not drawn),2,0,-19,-3.8*,-0.019,0,609,247
CC1CCc2c(sc3nc(SCc4nc(-c5ccccc5)no4)n(C)c(=O)c23)C1 (stereo not drawn),-2,0,4,-0.51,0.058,1,x,x
COCC(C)NCc1ccccc1C (stereo not drawn),3,-1,-6,0.5,-1.3,-2,x,x
Cc1ccc(S(=O)(=O)Nc2nsc(N)n2)cc1,7,1,2,-2.9*,-0.018,-3,641,213
Cc1cc(NC(=O)c2noc3c2CCCC3)n(-c2ccccc2)n1,-3,-1,-8,0.33,0.23,1,x,x
COc1ccccc1-n1c(SCC(=O)NC2CCCCC2)nc2c(c1=O)SCC2,0,-1,9,0.48,0.016,-1,x,x
CCCn1nnnc1SCC(=O)NCc1ccccc1,4,1,11,-0.0089,-0.012,0,x,x
CN1CCN(CCC(=O)N2c3ccccc3Sc3ccc(Cl)cc32)CC1,-1,-1,1,-11*,0.21,x,268*,255
c1coc(CNc2c3c(nc4ncnn24)CCCC3)c1,x,x,x,1.5,0.028,x,x,x
Cc1cc(C(=O)CSc2nncs2)c(C)n1-c1ccc2c(c1)OCO2,-5,0,28,-4.2*,-0.0083,17,403*,227
Cn1c(C(=O)NC2CC2)cc2c(=O)n(C)c3ccccc3c21,1,-1,-32,-0.76,1.7,-1,x,x
O=C(NC1CCCCC1)n1c(=O)oc2ccccc21,4,-1,-1,-15*,-0.15,6,703,207
COC(=O)CCCCCc1ccc(C(C)=O)s1,9,-2,-13,-0.29,-0.9,0,x,x
Cn1c(=O)[nH]c(=O)c2c1nc(SCCN1CCCCC1)n2CCCc1ccccc1,0,-1,-3,-3.8*,0.43,6,428,187
COc1ccc(-c2[nH]c(-c3cccc(OC)c3)nc2SCC(=O)NCc2ccco2)cc1,1,0,-15,-3.1*,-1.1,-3,574,210
O=C1CCCc2c1nn(-c1ccccc1)[n+]2[O-],4,0,x,0.61,-1.5,-3,x,x
CCCc1nc2oc3c(NCCN(C)C)ncnc3c2c2c1CCCC2,-14,0,-36,-6.4*,1.8,6,498,259
OC(COc1ccc(OCc2ccccc2)cc1)CN1CCCCC1 (stereo not drawn),-1,-1,-18,-6.6*,-1.4,4,358*,249
